Assays:
Renal cancer cell line [1] = test: Cytostatic activity against human Renal cancer cells incubated for 48 hrs by SRB assay; type: functional
Procedure, shortened: (§1)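 NCI-60 five-concentration screen: lines seeded 5×10^3–4×10^4 cells/well depending on line; compound diluted in fresh medium at scalar concentrations 0–100 or 0–1000 μM; 48 h exposure, in situ fixation, sulforhodamine B protein staining, optical density read; GI50, TGI and LC50 per NCI procedures; panel mean = mean graph midpoint.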

Ovarian cancer cell line [2] = test: Cytotoxicity against human Ovarian cancer cells incubated for 48 hrs by SRB assay; type: functional; procedure, shortened: as §1
[3] = tested on: Panel NCI-60 (60 carcinoma cell lines); test: Cell growth inhibition of human Panel NCI-60 (60 carcinoma cell lines) incubated for 48 hrs by SRB assay; type: functional; procedure, shortened: as §1
NSCLC = test: Cell growth inhibition of human NSCLC cells incubated for 48 hrs by SRB assay; type: functional; procedure, shortened: as §1
Breast cancer cell line [4] = test: Cytotoxicity against human Breast cancer cells incubated for 48 hrs by SRB assay; type: functional; procedure, shortened: as §1
[5] = Cytostatic activity against human Leukemia cancer cells incubated for 48 hrs by SRB assay; type: functional, Leukemia cell; procedure, shortened: as §1
[6] = tested on: Panel NCI-60 (60 carcinoma cell lines); test: Cytostatic activity against human Panel NCI-60 (60 carcinoma cell lines) incubated for 48 hrs by SRB assay; type: functional; procedure, shortened: as §1
CNS carcinoma cell [7] = test: Cell growth inhibition of human CNS carcinoma cells incubated for 48 hrs by SRB assay; type: functional; procedure, shortened: as §1
CNS carcinoma cell [8] = test: Cytostatic activity against human CNS carcinoma cells incubated for 48 hrs by SRB assay; type: functional; procedure, shortened: as §1
Renal cancer cell line [9] = test: Cell growth inhibition of human Renal cancer cells incubated for 48 hrs by SRB assay; type: functional; procedure, shortened: as §1
[10] = Cell growth inhibition of human Leukemia cancer cells incubated for 48 hrs by SRB assay; type: functional; procedure, shortened: as §1
Ovarian cancer cell line [11] = test: Cytostatic activity against human Ovarian cancer cells incubated for 48 hrs by SRB assay; type: functional; procedure, shortened: as §1
Melanoma cell line [12] = test: Cell growth inhibition of human Melanoma cells incubated for 48 hrs by SRB assay; type: functional; procedure, shortened: as §1
Prostatic carcinoma cell = test: Cell growth inhibition of human Prostate carcinoma cells incubated for 48 hrs by SRB assay; type: functional; procedure, shortened: as §1
Colon carcinoma cell [13] = test: Cytostatic activity against human Colon carcinoma cells incubated for 48 hrs by SRB assay; type: functional; procedure, shortened: as §1
[14] = Cytotoxicity against human Leukemia cancer cells incubated for 48 hrs by SRB assay; type: functional; conditions: Leukemia cell, read-out: LC50 (the source's name)
Procedure, shortened: (§2)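 NCI DTP five-concentration screen. Cells were seeded at 5 × 10³–4 × 10⁴ cells/well, depending on the line. Compounds were diluted in fresh medium and added at scalar concentrations over 0–1000 µM or 0–100 µM. After 48 h the cells were fixed in situ, stained with sulforhodamine B, and optical density was read. GI50, TGI and LC50 were derived by NCI procedures, and the panel mean is the mean graph midpoint.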

Melanoma cell line [15] = test: […] against human Melanoma cells incubated for 48 hrs by SRB assay; type: functional; conditions: read-out: LC50 (the source's name); procedure, shortened: as §2
Breast cancer cell line [16] = test: Cell growth inhibition of human Breast cancer cells incubated for 48 hrs by SRB assay; type: functional; conditions: read-out: LC50 (the source's name); procedure, shortened: as §2
Breast cancer cell line [17] = test: Cytostatic activity against human Breast cancer cells incubated for 48 hrs by SRB assay; type: functional; procedure, shortened: as §1
Colon carcinoma cell [18] = test: Cytotoxicity against human Colon carcinoma cells incubated for 48 hrs by SRB assay; type: functional; procedure, shortened: as §1

Row | SMILES | GI (Renal cancer cell line [1]) | GI (Ovarian cancer cell line [2]) | GI50 [3] | GI (NSCLC) | GI (Breast cancer cell line [4]) | GI [5] | GI [6] | GI50 (CNS carcinoma cell [7]) | GI (CNS carcinoma cell [8]) | GI50 (Renal cancer cell line [9]) | GI50 [10] | TGI (Ovarian cancer cell line [11]) | GI (Melanoma cell line [12]) | GI (Prostatic carcinoma cell) | TGI (Colon carcinoma cell [13]) | CC50 [14] | CC50 (Melanoma cell line [15]) | CC50 (Breast cancer cell line [16]) | TGI (Breast cancer cell line [17]) | GI (Colon carcinoma cell [18])
1 | O=C1Nc2cc(Cl)ccc2/C1=C\c1cccc(/C=C2/C(=O)Nc3cc(Cl)ccc32)c1 | 8.51 µM | 44.67 µM | 2.57 µM | 3.39 µM | 37.15 µM | 11.22 µM | 7.59 µM | 2.29 µM | 5.89 µM | 3.09 µM | 2.4 µM | 8.91 µM | 2.19 µM | 2.14 µM | 4.68 µM | 100 µM | 5.25 µM | 2.45 µM | 6.92 µM | 11.22 µM
2 | CC(C)(C)c1cc(/C=C2/C(=O)Nc3ccc(F)cc32)c(O)c(/C=C2/C(=O)Nc3ccc(F)cc32)c1 | 14.13 µM | 47.86 µM | 3.8 µM | 4.17 µM | 46.77 µM | 12.02 µM | 13.8 µM | 2.95 µM | 12.02 µM | 4.68 µM | 3.09 µM | 15.8 µM | 3.02 µM | 3.89 µM | 14.8 µM | 60.3 µM | 9.77 µM | 3.8 µM | 19.5 µM | 42.66 µM
3 | COc1ccc2c(c1)/C(=C\c1cc(C(C)(C)C)cc(/C=C3/C(=O)N(C)c4ccc(OC)cc43)c1O)C(=O)N2C | 8.32 µM | 28.18 µM | 2.24 µM | 2.34 µM | 36.31 µM | 20.42 µM | 6.61 µM | 1.91 µM | 4.9 µM | 2.51 µM | 2.82 µM | 7.24 µM | 1.86 µM | 3.09 µM | 4.79 µM | 100 µM | 3.98 µM | 2.24 µM | 6.17 µM | 16.98 µM
